# According to ChEMBL document CHEMBL5058577, “EUbOPEN Chemogenomics Library 2 (Multiplex)” (2022):
# Tested on: U2OS
# Experiment: Multiplex assay against U2OS
# Type: toxicity, cell-based
# Conditions: human
# Method in brief: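 Compound was added to live cells that had been stained at seeding with Hoechst33342, BioTracker Green Microtubule Cytoskeleton Dye, MitoTracker Red and Annexin V Alexa Fluor 680, and imaging followed on a CQ1 microscope at 37°C and 5% CO2. CellPathfinder machine-learning gating divided cells into Hoechst high-intensity objects or normal cells, normal cells into healthy, pyknosed or fragmented nuclei, and pyknosed cells into mitotic or apoptotic. Tubulin, mitochondrial-mass and membrane-permeability phenotypes are per cents of healthy-nucleus cells.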
# [1] = 12 h, 1 µM, compound concentration 1 uM, replicate 1
# [2] = 12 h, 1 µM, compound concentration 1 uM, replicate 2
# [3] = 12 h, 10 µM, compound concentration 10 uM, replicate 1
# [4] = 12 h, 10 µM, compound concentration 10 uM, replicate 2
# [5] = 24 h, 1 µM, compound concentration 1 uM, replicate 1
# [6] = 24 h, 1 µM, compound concentration 1 uM, replicate 2
# [7] = 24 h, 10 µM, compound concentration 10 uM, replicate 1
# [8] = 24 h, 10 µM, compound concentration 10 uM, replicate 2
# [9] = 48 h, 1 µM, compound concentration 1 uM, replicate 1
# [10] = 48 h, 1 µM, compound concentration 1 uM, replicate 2
# [11] = 48 h, 10 µM, compound concentration 10 uM, replicate 1
# [12] = 48 h, 10 µM, compound concentration 10 uM, replicate 2
smiles,measurement,setting,value
CSc1nc(NC2CCCC2)c([N+](=O)[O-])c(NC2CCCC2)n1 [GS-39783],Population Apoptotic (%),[1],82%
same,Population Fragmented Nuclei (%),[1],25%
same,Population Healthy Nuclei (%),[1],66%
same,Population Hoechst High Intensity Objects (%),[1],2%
same,Population Membrane Permeable-Phenotype (%),[1],4%
same,Population Mitochondria Different-Phenotype (%),[1],3%
same,Population Mitotic Cells (%),[1],17%
same,Population Normal (%),[1],97%
same,Population Pyknosed Nuclei (%),[1],8%
same,Population Tubulin-Different-Phenotype (%),[1],1%
same,Total Cell Count,[1],209
same,Population Apoptotic (%),[2],80%
same,Population Fragmented Nuclei (%),[2],18%
same,Population Healthy Nuclei (%),[2],76%
same,Population Hoechst High Intensity Objects (%),[2],3%
same,Population Mitochondria Different-Phenotype (%),[2],0%
same,Population Mitotic Cells (%),[2],20%
same,Population Normal (%),[2],96%
same,Population Pyknosed Nuclei (%),[2],5%
same,Total Cell Count,[2],96
same,Population Apoptotic (%),[3],88%
same,Population Fragmented Nuclei (%),[3],30%
same,Population Healthy Nuclei (%),[3],63%
same,Population Hoechst High Intensity Objects (%),[3],3%
same,Population Membrane Permeable-Phenotype (%),[3],9%
same,Population Mitochondria Different-Phenotype (%),[3],5%
same,Population Mitotic Cells (%),[3],11%
same,Population Normal (%),[3],96%
same,Population Pyknosed Nuclei (%),[3],5%
same,Population Tubulin-Different-Phenotype (%),[3],4%
same,Total Cell Count,[3],322
same,Population Apoptotic (%),[4],100%
same,Population Fragmented Nuclei (%),[4],19%
same,Population Healthy Nuclei (%),[4],75%
same,Population Hoechst High Intensity Objects (%),[4],1%
same,Population Mitochondria Different-Phenotype (%),[4],0%
same,Population Mitotic Cells (%),[4],0%
same,Population Normal (%),[4],98%
same,Population Pyknosed Nuclei (%),[4],4%
same,Population Tubulin-Different-Phenotype (%),[4],6%
same,Total Cell Count,[4],145
same,Population Apoptotic (%),[5],87%
same,Population Fragmented Nuclei (%),[5],22%
same,Population Healthy Nuclei (%),[5],64%
same,Population Hoechst High Intensity Objects (%),[5],2%
same,Population Membrane Permeable-Phenotype (%),[5],2%
same,Population Mitochondria Different-Phenotype (%),[5],1%
same,Population Mitotic Cells (%),[5],12%
same,Population Normal (%),[5],97%
same,Population Pyknosed Nuclei (%),[5],12%
same,Population Tubulin-Different-Phenotype (%),[5],1%
same,Total Cell Count,[5],269
same,Population Apoptotic (%),[6],84%
same,Population Fragmented Nuclei (%),[6],20%
same,Population Healthy Nuclei (%),[6],68%
same,Population Hoechst High Intensity Objects (%),[6],1%
same,Population Membrane Permeable-Phenotype (%),[6],1%
same,Population Mitotic Cells (%),[6],15%
same,Population Normal (%),[6],98%
same,Population Pyknosed Nuclei (%),[6],11%
same,Population Tubulin-Different-Phenotype (%),[6],0%
same,Total Cell Count,[6],119
same,Population Apoptotic (%),[7],85%
same,Population Fragmented Nuclei (%),[7],26%
same,Population Healthy Nuclei (%),[7],66%
same,Population Hoechst High Intensity Objects (%),[7],2%
same,Population Membrane Permeable-Phenotype (%),[7],6%
same,Population Mitochondria Different-Phenotype (%),[7],6%
same,Population Mitotic Cells (%),[7],14%
same,Population Normal (%),[7],97%
same,Population Pyknosed Nuclei (%),[7],6%
same,Population Tubulin-Different-Phenotype (%),[7],4%
same,Total Cell Count,[7],341
same,Population Apoptotic (%),[8],88%
same,Population Fragmented Nuclei (%),[8],18%
same,Population Healthy Nuclei (%),[8],75%
same,Population Hoechst High Intensity Objects (%),[8],3%
same,Population Membrane Permeable-Phenotype (%),[8],9%
same,Population Mitochondria Different-Phenotype (%),[8],2%
same,Population Mitotic Cells (%),[8],11%
same,Population Normal (%),[8],96%
same,Population Pyknosed Nuclei (%),[8],5%
same,Population Tubulin-Different-Phenotype (%),[8],5%
same,Total Cell Count,[8],164
same,Population Apoptotic (%),[9],88%
same,Population Fragmented Nuclei (%),[9],18%
same,Population Healthy Nuclei (%),[9],70%
same,Population Hoechst High Intensity Objects (%),[9],1%
same,Population Membrane Permeable-Phenotype (%),[9],3%
same,Population Mitochondria Different-Phenotype (%),[9],1%
same,Population Mitotic Cells (%),[9],11%
same,Population Normal (%),[9],98%
same,Population Pyknosed Nuclei (%),[9],11%
same,Population Tubulin-Different-Phenotype (%),[9],1%
same,Total Cell Count,[9],382
same,Population Apoptotic (%),[10],92%
same,Population Fragmented Nuclei (%),[10],21%
same,Population Healthy Nuclei (%),[10],71%
same,Population Hoechst High Intensity Objects (%),[10],0%
same,Population Mitotic Cells (%),[10],7%
same,Population Normal (%),[10],100%
same,Population Pyknosed Nuclei (%),[10],7%
same,Population Tubulin-Different-Phenotype (%),[10],3%
same,Total Cell Count,[10],185
same,Population Apoptotic (%),[11],89%
same,Population Fragmented Nuclei (%),[11],23%
same,Population Healthy Nuclei (%),[11],67%
same,Population Hoechst High Intensity Objects (%),[11],2%
same,Population Membrane Permeable-Phenotype (%),[11],5%
same,Population Mitochondria Different-Phenotype (%),[11],1%
same,Population Mitotic Cells (%),[11],10%
same,Population Normal (%),[11],97%
same,Population Pyknosed Nuclei (%),[11],8%
same,Population Tubulin-Different-Phenotype (%),[11],2%
same,Total Cell Count,[11],462
same,Population Apoptotic (%),[12],85%
same,Population Fragmented Nuclei (%),[12],12%
same,Population Healthy Nuclei (%),[12],81%
same,Population Hoechst High Intensity Objects (%),[12],0%
same,Population Membrane Permeable-Phenotype (%),[12],4%
same,Population Mitochondria Different-Phenotype (%),[12],3%
same,Population Mitotic Cells (%),[12],14%
same,Population Normal (%),[12],99%
same,Population Pyknosed Nuclei (%),[12],6%
same,Population Tubulin-Different-Phenotype (%),[12],3%
same,Total Cell Count,[12],231
O=c1nc2[nH]c3ccccc3nc-2c(=O)[nH]1 [ALLOXAZINE],Population Apoptotic (%),[1],70%
same,Population Fragmented Nuclei (%),[1],25%
same,Population Healthy Nuclei (%),[1],61%
same,Population Hoechst High Intensity Objects (%),[1],2%
same,Population Membrane Permeable-Phenotype (%),[1],5%
same,Population Mitochondria Different-Phenotype (%),[1],0%
same,Population Mitotic Cells (%),[1],29%
same,Population Normal (%),[1],97%
same,Population Pyknosed Nuclei (%),[1],12%
same,Population Tubulin-Different-Phenotype (%),[1],3%
same,Total Cell Count,[1],195
same,Population Apoptotic (%),[2],75%
same,Population Fragmented Nuclei (%),[2],15%
same,Population Healthy Nuclei (%),[2],74%
same,Population Mitochondria Different-Phenotype (%),[2],5%
same,Population Mitotic Cells (%),[2],25%
same,Population Pyknosed Nuclei (%),[2],10%
same,Total Cell Count,[2],122
same,Population Apoptotic (%),[3],86%
same,Population Fragmented Nuclei (%),[3],33%
same,Population Healthy Nuclei (%),[3],59%
same,Population Hoechst High Intensity Objects (%),[3],0%
same,Population Membrane Permeable-Phenotype (%),[3],7%
same,Population Mitochondria Different-Phenotype (%),[3],0%
same,Population Mitotic Cells (%),[3],13%
same,Population Normal (%),[3],99%
same,Population Pyknosed Nuclei (%),[3],7%
same,Population Tubulin-Different-Phenotype (%),[3],1%
same,Total Cell Count,[3],212
same,Population Apoptotic (%),[4],88%
same,Population Fragmented Nuclei (%),[4],13%
same,Population Healthy Nuclei (%),[4],78%
same,Population Hoechst High Intensity Objects (%),[4],1%
same,Population Mitochondria Different-Phenotype (%),[4],5%
same,Population Mitotic Cells (%),[4],11%
same,Population Normal (%),[4],98%
same,Population Tubulin-Different-Phenotype (%),[4],3%
same,Total Cell Count,[4],119
same,Population Apoptotic (%),[5],73%
same,Population Fragmented Nuclei (%),[5],24%
same,Population Healthy Nuclei (%),[5],66%
same,Population Hoechst High Intensity Objects (%),[5],1%
same,Population Membrane Permeable-Phenotype (%),[5],4%
same,Population Mitochondria Different-Phenotype (%),[5],1%
same,Population Mitotic Cells (%),[5],26%
same,Population Normal (%),[5],98%
same,Population Pyknosed Nuclei (%),[5],8%
same,Population Tubulin-Different-Phenotype (%),[5],2%
same,Total Cell Count,[5],261
same,Population Apoptotic (%),[6],57%
same,Population Fragmented Nuclei (%),[6],16%
same,Population Healthy Nuclei (%),[6],74%
same,Population Hoechst High Intensity Objects (%),[6],2%
same,Population Membrane Permeable-Phenotype (%),[6],5%
same,Population Mitochondria Different-Phenotype (%),[6],5%
same,Population Mitotic Cells (%),[6],42%
same,Population Normal (%),[6],97%
same,Population Pyknosed Nuclei (%),[6],9%
same,Total Cell Count,[6],146
same,Population Apoptotic (%),[7],78%
same,Population Fragmented Nuclei (%),[7],30%
same,Population Healthy Nuclei (%),[7],61%
same,Population Hoechst High Intensity Objects (%),[7],0%
same,Population Membrane Permeable-Phenotype (%),[7],8%
same,Population Mitochondria Different-Phenotype (%),[7],2%
same,Population Mitotic Cells (%),[7],21%
same,Population Normal (%),[7],99%
same,Population Pyknosed Nuclei (%),[7],8%
same,Population Tubulin-Different-Phenotype (%),[7],2%
same,Total Cell Count,[7],237
same,Population Apoptotic (%),[8],75%
same,Population Fragmented Nuclei (%),[8],16%
same,Population Healthy Nuclei (%),[8],80%
same,Population Hoechst High Intensity Objects (%),[8],2%
same,Population Membrane Permeable-Phenotype (%),[8],5%
same,Population Mitochondria Different-Phenotype (%),[8],4%
same,Population Mitotic Cells (%),[8],25%
same,Population Normal (%),[8],97%
same,Population Pyknosed Nuclei (%),[8],2%
same,Population Tubulin-Different-Phenotype (%),[8],3%
same,Total Cell Count,[8],148
same,Population Apoptotic (%),[9],84%
same,Population Fragmented Nuclei (%),[9],19%
same,Population Healthy Nuclei (%),[9],71%
same,Population Hoechst High Intensity Objects (%),[9],1%
same,Population Membrane Permeable-Phenotype (%),[9],1%
same,Population Mitochondria Different-Phenotype (%),[9],1%
same,Population Mitotic Cells (%),[9],15%
same,Population Normal (%),[9],98%
same,Population Pyknosed Nuclei (%),[9],9%
same,Population Tubulin-Different-Phenotype (%),[9],1%
same,Total Cell Count,[9],362
same,Population Apoptotic (%),[10],76%
same,Population Fragmented Nuclei (%),[10],18%
same,Population Healthy Nuclei (%),[10],72%
same,Population Hoechst High Intensity Objects (%),[10],6%
same,Population Membrane Permeable-Phenotype (%),[10],4%
same,Population Mitochondria Different-Phenotype (%),[10],2%
same,Population Mitotic Cells (%),[10],23%
same,Population Normal (%),[10],93%
same,Population Pyknosed Nuclei (%),[10],8%
same,Population Tubulin-Different-Phenotype (%),[10],2%
same,Total Cell Count,[10],207
same,Population Apoptotic (%),[11],90%
same,Population Fragmented Nuclei (%),[11],26%
same,Population Healthy Nuclei (%),[11],66%
same,Population Hoechst High Intensity Objects (%),[11],1%
same,Population Membrane Permeable-Phenotype (%),[11],5%
same,Population Mitochondria Different-Phenotype (%),[11],1%
same,Population Mitotic Cells (%),[11],9%
same,Population Normal (%),[11],98%
same,Population Pyknosed Nuclei (%),[11],6%
same,Population Tubulin-Different-Phenotype (%),[11],2%
same,Total Cell Count,[11],321
same,Population Apoptotic (%),[12],76%
same,Population Fragmented Nuclei (%),[12],12%
same,Population Healthy Nuclei (%),[12],79%
same,Population Membrane Permeable-Phenotype (%),[12],3%
same,Population Mitotic Cells (%),[12],23%
same,Population Pyknosed Nuclei (%),[12],8%
same,Total Cell Count,[12],210
